For series [1], the system named is MT4. Description: Cytotoxicity against human MT4 cells for 4 days. The format is cell-based. The conditions noted are these: mt4, 96 h. An outline of the steps: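 MT4 cells cultured with various compound concentrations for 4 days. Viability read by a CytoTox-Glo luminescent cytotoxicity assay. CC50 is the concentration reducing viable cells by 50%.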
Series [2] has as its system Human immunodeficiency virus 1. Kind of series: Antiviral activity against 0.001 MOI bevirimat-resistant Human immunodeficiency virus 1 NL4-3 harboring gag V370A mutant infected in human MT4 cells assessed as inhibition of viral replication measured 4 days post infection by ELISA. It counts as functional, organism-based. The note with it: Human immunodeficiency virus 1, NL4-3, MT4, 96 h. An outline of the steps:
(§1)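 Mutations introduced into pNL4-3 by site-directed mutagenesis. MT4 cells infected with wild-type NL4-3 or resistant variant at 0.001 TCID50/cell in presence of graded compound concentrations. Supernatant p24 measured by ELISA on day 4 post-infection. IC50 is the concentration reducing p24 by 50%, reported as mean ± SD with the number of tests given per value.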

In series [3] the test system is Human immunodeficiency virus 1. Kind of series: Antiviral activity against 0.001 MOI wild type Human immunodeficiency virus 1 NL4-3 infected in human MT4 cells assessed as inhibition of viral replication measured 4 days post infection by ELISA. It counts as functional, organism-based. The conditions noted are these: Human immunodeficiency virus 1, NL4-3, MT4, 96 h. An outline of the steps: as §1

On to `C=C(C)[C@@H]1CC[C@]2(C(=O)NCCCCCCCCCNC(=O)CNC(=O)OC(C)(C)C)CC[C@]3(C)[C@H](CC[C@@H]4[C@@]5(C)CC[C@H](OC(=O)CC(C)(C)C(=O)O)C(C)(C)[C@@H]5CC[C@]43C)[C@@H]12`, for which, in series [1], the CC50 is more than 10000 nM. For the same compound, the 50% inhibitory concentration (IC50) worked out at 1040 nM in series [2] and 20 nM in series [3].

With `C=C(C)[C@@H]1CC[C@]2(C(=O)NCCCCCCCNC(=O)[C@H](C)NC(=O)OC(C)(C)C)CC[C@]3(C)[C@H](CC[C@@H]4[C@@]5(C)CC[C@H](OC(=O)CC(C)(C)C(=O)O)C(C)(C)[C@@H]5CC[C@]43C)[C@@H]12`, in series [1], the CC50 was found to be 7900 nM. For the same compound, the IC50 amounted to 370 nM in series [2] and 10 nM in series [3].

In series [1], `C=C(C)[C@@H]1CC[C@]2(C(=O)NCCCCCCCCCNC(=O)[C@H](C)NC(=O)OC(C)(C)C)CC[C@]3(C)[C@H](CC[C@@H]4[C@@]5(C)CC[C@H](OC(=O)CC(C)(C)C(=O)O)C(C)(C)[C@@H]5CC[C@]43C)[C@@H]12` gave a CC50 of more than 10000 nM. In addition, the figures for the IC50 in series [2] and in series [3] were 1580 nM and 50 nM, respectively.

As for `C=C(C)[C@@H]1CC[C@]2(C(=O)NCCCCCCCCNC(=O)[C@@H]3CCCN3C(=O)OC(C)(C)C)CC[C@]3(C)[C@H](CC[C@@H]4[C@@]5(C)CC[C@H](OC(=O)CC(C)(C)C(=O)O)C(C)(C)[C@@H]5CC[C@]43C)[C@@H]12`, the CC50 in series [1] is more than 10000 nM. The half-maximal inhibitory concentration (IC50) is 950 nM in series [2] and 40 nM in series [3].

Compound `C=C(C)[C@@H]1CC[C@]2(C(=O)NCCCCCCCC(=O)N[C@@H](CCC(N)=O)C(=O)OC)CC[C@]3(C)[C@H](CC[C@@H]4[C@@]5(C)CC[C@H](OC(=O)CC(C)(C)C(=O)O)C(C)(C)[C@@H]5CC[C@]43C)[C@@H]12` registered a CC50 in series [1] of more than 10000 nM. Also, the IC50 in series [2] was more than 5000 nM; in series [3], 50 nM.

The compound `C=C(C)[C@@H]1CC[C@]2(C(=O)NCCCCCCCCC(=O)NCC#N)CC[C@]3(C)[C@H](CC[C@@H]4[C@@]5(C)CC[C@H](OC(=O)CC(C)(C)C(=O)O)C(C)(C)[C@@H]5CC[C@]43C)[C@@H]12` gave a half-maximal cytotoxic concentration (CC50) in series [1] of 6490 nM. In addition, the IC50 in series [2] was determined as 460 nM; in series [3] it was 30 nM.

On to `C=C(C)[C@@H]1CC[C@]2(C(=O)NCCCCCCCCC(=O)N[C@@H](CCC(=O)OC)C(=O)OC)CC[C@]3(C)[C@H](CC[C@@H]4[C@@]5(C)CC[C@H](OC(=O)CC(C)(C)C(=O)O)C(C)(C)[C@@H]5CC[C@]43C)[C@@H]12`, for which the CC50 in series [1] was more than 10000 nM. Besides, the IC50 in series [2] came to 2160 nM; in series [3], 180 nM.

In series [1], `C=C(C)[C@@H]1CC[C@]2(C(=O)NCCCCCCCCC(=O)NCCC#N)CC[C@]3(C)[C@H](CC[C@@H]4[C@@]5(C)CC[C@H](OC(=O)CC(C)(C)C(=O)O)C(C)(C)[C@@H]5CC[C@]43C)[C@@H]12` yielded a CC50 of more than 10000 nM. Further, the values for the IC50 in series [2] and in series [3] were 330 nM and 150 nM, respectively.

As to `C=C(C)[C@@H]1CC[C@]2(C(=O)NCCCCCCCCC(=O)N(C)CC#N)CC[C@]3(C)[C@H](CC[C@@H]4[C@@]5(C)CC[C@H](OC(=O)CC(C)(C)C(=O)O)C(C)(C)[C@@H]5CC[C@]43C)[C@@H]12`, the CC50 in series [1] is more than 10000 nM. Further, the IC50 in series [2] was found to be 2080 nM; in series [3], 40 nM.

For the compound `C=C(C)[C@@H]1CC[C@]2(C(=O)NCCCCCCCCCNC(=O)[C@H](CCC(N)=O)NC(=O)OC(C)(C)C)CC[C@]3(C)[C@H](CC[C@@H]4[C@@]5(C)CC[C@H](OC(=O)CC(C)(C)C(=O)O)C(C)(C)[C@@H]5CC[C@]43C)[C@@H]12`, the CC50 in series [1] was more than 10000 nM. Moreover, the figures for the IC50 in series [2] and in series [3] were 1200 nM and 20 nM, respectively.

Regarding `C=C(C)[C@@H]1CC[C@]2(C(=O)NCCCCCCCCC(=O)NCC(=O)OC)CC[C@]3(C)[C@H](CC[C@@H]4[C@@]5(C)CC[C@H](OC(=O)CC(C)(C)C(=O)O)C(C)(C)[C@@H]5CC[C@]43C)[C@@H]12`, the CC50 in series [1] is more than 10000 nM. Further, the IC50 was 1510 nM in series [2] and 10 nM in series [3].

On to `C=C(C)[C@@H]1CC[C@]2(C(=O)N3CCN(CCCCC(=O)O)CC3)CC[C@]3(C)[C@H](CC[C@@H]4[C@@]5(C)CC[C@H](OC(=O)CC(C)(C)C(=O)O)C(C)(C)[C@@H]5CC[C@]43C)[C@@H]12`, for which the 50% cytotoxic concentration (CC50) in series [1] is more than 10000 nM. The IC50 is more than 3300 nM in series [2] and 6 nM in series [3].

Compound `C=C(C)[C@@H]1CC[C@]2(C(=O)NCCCCCCC(=O)N[C@@H](CCC(N)=O)C(=O)OC)CC[C@]3(C)[C@H](CC[C@@H]4[C@@]5(C)CC[C@H](OC(=O)CC(C)(C)C(=O)O)C(C)(C)[C@@H]5CC[C@]43C)[C@@H]12` came in with a CC50 in series [1] of more than 10000 nM. Further, the IC50 in series [2] was found to be 2460 nM; in series [3], 50 nM.

`C=C(C)[C@@H]1CC[C@]2(C(=O)NCCCCCCCCNC(=O)[C@H](CCC(N)=O)NC(=O)OC(C)(C)C)CC[C@]3(C)[C@H](CC[C@@H]4[C@@]5(C)CC[C@H](OC(=O)CC(C)(C)C(=O)O)C(C)(C)[C@@H]5CC[C@]43C)[C@@H]12` showed a CC50 in series [1] of more than 10000 nM. Moreover, the half-maximal inhibitory concentration (IC50) in series [2] was 360 nM; in series [3], 30 nM.

`C=C(C)[C@@H]1CC[C@]2(C(=O)NCCCCCCCCC(=O)N[C@@H](CCC(N)=O)C(=O)OCc3ccccc3)CC[C@]3(C)[C@H](CC[C@@H]4[C@@]5(C)CC[C@H](OC(=O)CC(C)(C)C(=O)O)C(C)(C)[C@@H]5CC[C@]43C)[C@@H]12`: in series [1], the CC50 was more than 10000 nM. Also, the values for the half-inhibitory concentration (IC50) in series [2] and in series [3] were 2540 nM and 40 nM, respectively.

In turn, `C=C(C)[C@@H]1CC[C@]2(C(=O)NCCCCCCCCCNC(=O)[C@H](CC(N)=O)NC(=O)OC(C)(C)C)CC[C@]3(C)[C@H](CC[C@@H]4[C@@]5(C)CC[C@H](OC(=O)CC(C)(C)C(=O)O)C(C)(C)[C@@H]5CC[C@]43C)[C@@H]12` returned a CC50 in series [1] of 8300 nM. For the same compound, the IC50 in series [2] is 340 nM; in series [3], 40 nM.

Consider `C=C(C)[C@@H]1CC[C@]2(C(=O)NCCCCCCCCC(=O)N3CCC[C@H]3C(=O)OC)CC[C@]3(C)[C@H](CC[C@@H]4[C@@]5(C)CC[C@H](OC(=O)CC(C)(C)C(=O)O)C(C)(C)[C@@H]5CC[C@]43C)[C@@H]12`, for which the CC50 in series [1] is more than 10000 nM. In addition, the values for the 50% inhibitory concentration (IC50) in series [2] and in series [3] were 880 nM and 100 nM, respectively.

Take `C=C(C)[C@@H]1CC[C@]2(C(=O)NCCCCCCCCNC(=O)[C@@H](NC(=O)OC(C)(C)C)C(C)C)CC[C@]3(C)[C@H](CC[C@@H]4[C@@]5(C)CC[C@H](OC(=O)CC(C)(C)C(=O)O)C(C)(C)[C@@H]5CC[C@]43C)[C@@H]12`: the CC50 in series [1] was more than 10000 nM. Moreover, the IC50 in series [2] came to 330 nM; in series [3], 150 nM.

`C=C(C)[C@@H]1CC[C@]2(C(=O)NCCCCCCCCNC(=O)[C@H](C)NC(=O)OC(C)(C)C)CC[C@]3(C)[C@H](CC[C@@H]4[C@@]5(C)CC[C@H](OC(=O)CC(C)(C)C(=O)O)C(C)(C)[C@@H]5CC[C@]43C)[C@@H]12` gave a CC50 in series [1] of more than 10000 nM. Moreover, the results for the IC50 in series [2] and in series [3] were 920 nM and 20 nM, respectively.

Consider `C=C(C)[C@@H]1CC[C@]2(C(=O)NCCCCCCCCNC(=O)[C@H](CCC#N)NC(=O)OC(C)(C)C)CC[C@]3(C)[C@H](CC[C@@H]4[C@@]5(C)CC[C@H](OC(=O)CC(C)(C)C(=O)O)C(C)(C)[C@@H]5CC[C@]43C)[C@@H]12`, for which, in series [1], the cytotoxic concentration (CC50) was more than 10000 nM. In addition, the IC50 in series [2] worked out at 330 nM; in series [3], 30 nM.

As to `C=C(C)[C@@H]1CC[C@]2(C(=O)NCCCCCCCCCC(=O)N[C@@H](CCC(N)=O)C(=O)OC)CC[C@]3(C)[C@H](CC[C@@H]4[C@@]5(C)CC[C@H](OC(=O)CC(C)(C)C(=O)O)C(C)(C)[C@@H]5CC[C@]43C)[C@@H]12`, the CC50 in series [1] was more than 10000 nM. Moreover, the IC50 worked out at 700 nM in series [2] and 100 nM in series [3].

In series [1], `C=C(C)[C@@H]1CC[C@]2(C(=O)NCCCCCCCNC(=O)[C@H](CCC(N)=O)NC(=O)OC(C)(C)C)CC[C@]3(C)[C@H](CC[C@@H]4[C@@]5(C)CC[C@H](OC(=O)CC(C)(C)C(=O)O)C(C)(C)[C@@H]5CC[C@]43C)[C@@H]12` showed a 50% cytotoxic concentration (CC50) of more than 10000 nM. Also, the IC50 in series [2] came to 2600 nM; in series [3], 10 nM.

Compound `C=C(C)[C@@H]1CC[C@]2(C(=O)NCCCCCCCCC(=O)N[C@@H](C)C(=O)OC)CC[C@]3(C)[C@H](CC[C@@H]4[C@@]5(C)CC[C@H](OC(=O)CC(C)(C)C(=O)O)C(C)(C)[C@@H]5CC[C@]43C)[C@@H]12` came in with a 50% cytotoxic concentration (CC50) in series [1] of more than 10000 nM. Also, the IC50 in series [2] is 420 nM; in series [3], 10 nM.

In series [1], `C=C(C)[C@@H]1CC[C@]2(C(=O)NCCCCCCCCC(=O)N[C@@H](CCC(N)=O)C(=O)OC(C)(C)C)CC[C@]3(C)[C@H](CC[C@@H]4[C@@]5(C)CC[C@H](OC(=O)CC(C)(C)C(=O)O)C(C)(C)[C@@H]5CC[C@]43C)[C@@H]12` yielded a half-maximal cytotoxic concentration (CC50) of more than 10000 nM. In addition, the IC50 was 810 nM in series [2] and 10 nM in series [3].

For `C=C(C)[C@@H]1CC[C@]2(C(=O)NCCCCCCCCC(=O)NCC(=O)O)CC[C@]3(C)[C@H](CC[C@@H]4[C@@]5(C)CC[C@H](OC(=O)CC(C)(C)C(=O)O)C(C)(C)[C@@H]5CC[C@]43C)[C@@H]12`, the CC50 in series [1] is more than 10000 nM. Also, the IC50 in series [2] is 480 nM; in series [3] it was 40 nM.

Values taken from ChEMBL document CHEMBL2321690, “New betulinic acid derivatives for bevirimat-resistant human immunodeficiency virus type-1” (J Med Chem, 2013).
